Test [1] concerns Pyricularia grisea. The test is described as follows: microbe, parasite or virus in culture. Format: functional. The note with it: ATCC 64413, 120 h, read-out: GI.
Test [2] concerns Pyricularia grisea. The test can be described thus: microbe, parasite or virus in culture. Conditions: ATCC 64413, 120 h, read-out: GI. Format: functional. This is another data set of the same source.
Test [3] concerns Pyricularia grisea. The test can be described thus: microbe, parasite or virus in culture. The format is functional, organism-based. Conditions: ATCC 64413, 120 h.
Test [4] has as its system Pyricularia grisea. The test is described as follows: microbe, parasite or virus in culture. Conditions: ATCC 64413, 120 h, read-out: GI. The format is functional. The source holds these as a separate data set.
For test [5], the system named is Globisporangium ultimum. The test is described as follows: Antifungal activity against logarithmic phase of Pythium ultimum ATCC 58812 assessed as growth inhibition at 50 ug/ml measured at 5 days post-drug treatment. The format is functional. The note with it: ATCC 58812, 120 h, read-out: GI. In short, it runs like this:
(§1)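 Log-phase mycelium (from 10 mm stationary-phase disks grown on cellophane over PDA, pH 5.6, 26 ± 1 °C) moved to PDA with compound added from DMSO stock at 45 °C. Final concentrations were 10, 50 or 100 µg mL^-1, with 0.1% DMSO in test and control media. Colony diameter was read daily for 5 days, in triplicate, as % of untreated control.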

For test [6], the system named is Botrytis cinerea. The test can be described thus: Antifungal activity against logarithmic phase of Botryotinia fuckeliana ATCC 48339 assessed as growth inhibition at 100 ug/ml measured at 5 days post-drug treatment. Format: functional. The note with it: ATCC 48339, 120 h, read-out: GI. In short, it runs like this:
as §1

The test system of test [7] is Globisporangium ultimum. The test is described as follows: Antifungal activity against logarithmic phase of Pythium ultimum ATCC 58812 assessed as growth inhibition at 10 ug/ml measured at 5 days post-drug treatment. Format: functional. The note with it: ATCC 58812, 120 h, read-out: GI. In outline:
as §1

For test [8], the system named is Globisporangium ultimum. The test can be described thus: Antifungal activity against logarithmic phase of Pythium ultimum ATCC 58812 assessed as growth inhibition at 100 ug/ml measured at 5 days post-drug treatment. The format is functional. Conditions: ATCC 58812, 120 h, read-out: GI. In outline:
as §1

Test [9] has as its system Globisporangium ultimum. The test is described as follows: Antifungal activity against logarithmic phase of Pythium ultimum Trow ATCC 58812 assessed as growth inhibition measured at 5 days post-drug treatment. Conditions: ATCC 58812, 120 h. The format is functional, organism-based. In short, it runs like this: (§2)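 Log-phase mycelium grown on cellophane over PDA (pH 5.6, 26 ± 1 °C) moved to PDA containing compound at 10, 50 and 100 µg mL^-1 final, with 0.1% DMSO in test and control media. Colony diameter was measured daily for 5 days, in triplicate, relative to untreated controls. IC50 came from curves of activity (%) versus log inhibitor concentration.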

Test [10] can be described thus: Ratio of IC50 for photosynthetic electron transport in active intact chloroplast thylakoid membrane of Spinacea oleracea L. leaves to IC50 for Pythium ultimum ATCC 58812.
In test [11] the test system is Botrytis cinerea. The test is described as follows: Antifungal activity against logarithmic phase of Botryotinia fuckeliana ATCC 48339 assessed as growth inhibition at 50 ug/ml measured at 5 days post-drug treatment. Format: functional. Conditions: ATCC 48339, 120 h, read-out: GI. In outline: as §1
Test [12] is described as follows: In vitro inhibition of basal rate of photosynthetic electron transport (Hill reaction) in active intact chloroplast thylakoid membrane of Spinacia oleracea (spinach) leaves assessed as inhibition of light-driven ferricyanide reduction at 5 uM measured at 24 degC at 30 s intervals for 10 min (reference value: 100 +/-3.1%).
In test [13] the test system is Botrytis cinerea. The test is described as follows: Antifungal activity against logarithmic phase of Botryotinia fuckeliana ATCC 48339 assessed as growth inhibition at 10 ug/ml measured at 5 days post-drug treatment. Format: functional. Conditions: ATCC 48339, 120 h, read-out: GI. In short, it runs like this:
as §1

In test [14] the test system is Botrytis cinerea. The test is described as follows: Antifungal activity against logarithmic phase of Botryotinia fuckeliana ATCC 48339 assessed as growth inhibition measured at 5 days post-drug treatment. Format: functional, organism-based. Conditions: ATCC 48339, 120 h. In short, it runs like this:
as §2

The record followed here is ChEMBL document CHEMBL3045616, “Synthetic pyrazole derivatives as growth inhibitors of some phytopathogenic fungi” (J Agric Food Chem, 2007).

Usually IC50 stands for the point on the concentration scale where inhibition reaches its midpoint. In the case of `Cc1cccc2sc3nncn3c12` [TRICYCLAZOLE], the inhibition of growth at 50 µg/mL in the test with Pyricularia grisea [1] was 24%. For the same compound, the inhibition of growth at 10 µg/mL with Pyricularia grisea [2] came to 0%. In the test with Pyricularia grisea [3], half-maximal inhibition (IC50) required 474 µM. For the same compound, the inhibition of growth at 100 µg/mL with Pyricularia grisea [4] amounted to 62%.
On to `CCOC(=O)c1cn[nH]c1NC(=S)Nc1cccc(C(F)(F)F)c1`, for which the inhibition of growth at 50 µg/mL was found to be 24.2% in the test with Globisporangium ultimum [5] and 46.3% with Pyricularia grisea [1]. The inhibition of growth at 100 µg/mL was determined as 23.2% with Botrytis cinerea [6], 28% in the test on Globisporangium ultimum [8] and 51% with Pyricularia grisea [4]. Further, the inhibition of growth at 10 µg/mL in the test on Globisporangium ultimum [7] came to 23%; in the test on Pyricularia grisea [2], 29.4%. This compound also returned an IC50 with Pyricularia grisea [3] of 224 µM.
Turning to `Cc1c(C(=O)O)c(C(=O)NC(C)(C)C)nn1-c1ccc(Cl)cc1`, the figures for the IC50 (with Globisporangium ultimum [9]; in test [12]) were 38 µM and 950 µM, respectively. Moreover, the inhibition of growth at 50 µg/mL in the test on Globisporangium ultimum [5] was determined as 69.3%; in the test on Pyricularia grisea [1], 31.5%; in the test on Botrytis cinerea [11], 49.3%. For the same compound, the results for the inhibition of growth at 100 µg/mL in the test on Botrytis cinerea [6], with Globisporangium ultimum [8] and in the test on Pyricularia grisea [4] were 49.9%, 69.3% and 33.2%, respectively. Moreover, the values for the inhibition of growth at 10 µg/mL in the test with Globisporangium ultimum [7], in the test with Pyricularia grisea [2] and in the test with Botrytis cinerea [13] were 47.2%, 20.9% and 45.6%, respectively. The Ratio IC50 in test [10] was determined as 25.
For `CCOC(=O)c1cn[nH]c1NC(=S)Nc1ccccc1Cl`, the inhibition of growth at 50 µg/mL in the test with Globisporangium ultimum [5] is 68.7%; in the test on Pyricularia grisea [1], 60.9%; with Botrytis cinerea [11], 30.9%. The inhibition of growth at 100 µg/mL in the test on Botrytis cinerea [6] was 36%; with Globisporangium ultimum [8], 70%; in the test with Pyricularia grisea [4], 67%. Besides, the values for the inhibition of growth at 10 µg/mL in the test with Globisporangium ultimum [7], with Pyricularia grisea [2] and in the test with Botrytis cinerea [13] were 66.5%, 48.7% and 4.3%, respectively. The same compound had an IC50 in the test with Pyricularia grisea [3] of 48 µM.
`O=C(Nc1ccccc1)c1ccccc1I` [BENODANIL]: in the test on Botrytis cinerea [6], the inhibition of growth at 100 µg/mL is 97.6%. In the test with Botrytis cinerea [14], the IC50 amounted to 66 µM. In the test on Botrytis cinerea [11], the inhibition of growth at 50 µg/mL is 91.2%. For the same compound, the inhibition of growth at 10 µg/mL in the test on Botrytis cinerea [13] came to 6.3%.
For `O=c1c2cn[nH]c2[nH]c(=S)n1-c1ccccc1Cl` the same measures were 66.2%, 83 µM, 63.8% and 40%.
As to `CCOC(=O)c1cn[nH]c1NC(=S)Nc1cccc(Cl)c1`, the inhibition of growth at 50 µg/mL with Globisporangium ultimum [5] was found to be 38.1%; with Pyricularia grisea [1], 18%; with Botrytis cinerea [11], 56.8%. The inhibition of growth at 100 µg/mL in the test with Botrytis cinerea [6] came out at 76.2%; in the test on Globisporangium ultimum [8] it was 60.8%; with Pyricularia grisea [4] it was 26%. Moreover, the inhibition of growth at 10 µg/mL in the test with Globisporangium ultimum [7] was found to be 32.9%; in the test with Pyricularia grisea [2], 16.6%; with Botrytis cinerea [13], 56%. Moreover, in the test on Botrytis cinerea [14], the IC50 was determined as 31 µM.
